The values that follow come from PMC9378630 (Chemmedchem, 2022).

Series [1] relates to human sperm. Nature of the series: AlamarBlue cytotoxicity assay in human sperm. Type of series: cell-based. The note with it: human sperm and IMR‐90 fibroblasts. An outline of the steps:
(§1)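 Sperm isolated by centrifugation: liquefied at 37 °C, HTF-washed twice, 800×g, resuspended in Low/Low (low pH/low K+) buffer. Mixed with test compound (2.2x in Low/Low). 8 half-log concentrations, 100 μM to 32 nM final, in duplicate. AlamarBlue at 37 °C, 560/590 nm fluorescence every 15 min over 3 h. IC50 from concentration-response fit.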
(Alamar Blue is a resazurin reagent that responds to reducing activity.)

The nature of series [2]: AlamarBlue cytotoxicity assay in human sperm. In kind it is cell-based. The note with it: human, human sperm. In short, it runs like this:
as §1

Series [3] can be described thus: AlamarBlue cytotoxicity assay in IMR-90 fibroblasts. The note with it: human, IMR-90 lung fibroblast cells. Type of series: cell-based, human. In short, it runs like this:
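IMR-90 lung fibroblasts cultured 2 weeks in EMEM + 10% FBS, split 2–4 days before use, trypsin-EDTA detached and resuspended in culture medium. Added to test compound (2.2x in Low/Low buffer). 8 half-log concentrations, 100 μM to 32 nM final, in duplicate. AlamarBlue added, 37 °C, fluorescence 560/590 nm read every 30 min over 7 h. IC50 from concentration-response fit.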

The target in series [4] is CatSper (Homo sapiens, UniProt Q7RTX7+Q86XQ3+Q8NEC5+Q96P56). The note with it: reported previously; cited from earlier work.

For the compound `COCC(=O)O[C@]1(CCN(C)CCCc2nc3ccccc3[nH]2)CCc2cc(F)ccc2[C@@H]1C(C)C` [Mibefradil, reference compound], the “Separation between potencies for blocking calcium influx and cytotoxicity” value in series [1] is on record as “low separation”. Further, in series [2], the IC50 at 3 h was determined as 25 ± 2 µM. Moreover, the IC50 at 7 h in series [3] is 22 ± 1 µM. In series [4], the “Reversibility of CatSper block” value was “irreversible loss of channel function”.

The IC50 is the concentration needed to halve the response being measured. Low values mean greater potency in that assay, high ones weaker potency in that assay.
